# According to ChEMBL document CHEMBL4017509, “A Dual Modulator of Farnesoid X Receptor and Soluble Epoxide Hydrolase To Counter Nonalcoholic Steatohepatitis” (J Med Chem, 2017):
# Active and inactive are the calls of the source. No cut-off for these calls is given here.
# Experiments:
# [1] = target: Peroxisome proliferator-activated receptor alpha (Homo sapiens) (UniProt Q07869); experiment: Transactivation of human GAL4-fused PPARalpha ligand binding domain expressed in […] cells at 10 uM after 12 to 14 hrs by dual-glo luciferase reporter gene assay; type: cell-based
# Outline: (§1)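 HEK293T cells in DMEM/10% FCS, Opti-MEM before Lipofectamine LTX transfection with pFR-Luc reporter, pRL-SV40 and pFA-CMV GAL4–LBD plasmid. 5 h later compound in 0.1% DMSO, Opti-MEM, overnight (12−14 h). Dual luciferase; firefly/renilla ×1000 = RLU, fold over DMSO control; triplicates, ≥3 independent repeats.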
# [2] = target: Retinoic acid receptor RXR-alpha (Homo sapiens) (UniProt P19793); experiment: Transactivation of human GAL4-fused RXRalpha ligand binding domain expressed in […] cells at 10 uM after 12 to 14 hrs by dual-glo luciferase reporter gene assay; type: cell-based; outline: as §1
# [3] = target: Retinoic acid receptor RXR-gamma (Homo sapiens) (UniProt P48443); experiment: Transactivation of human GAL4-fused RXRgamma ligand binding domain expressed in […] cells at 10 uM after 12 to 14 hrs by dual-glo luciferase reporter gene assay; type: cell-based; outline: as §1
# [4] = target: Retinoic acid receptor alpha (Homo sapiens) (UniProt P10276); experiment: Transactivation of human GAL4-fused RARalpha ligand binding domain expressed in […] cells at 10 uM after 12 to 14 hrs by dual-glo luciferase reporter gene assay; type: cell-based; outline: as §1
# [5] = target: T1, Bile acid receptor (Homo sapiens) (UniProt Q96RI1); experiment: Transactivation of FXR in human HepG2 cells assessed as SREBP1c mRNA expression at 1 uM after 8 to 16 hrs by SYBR green based qRT-PCR analysis relative to DMSO control; type: cell-based
# T1 sequence (whole entry): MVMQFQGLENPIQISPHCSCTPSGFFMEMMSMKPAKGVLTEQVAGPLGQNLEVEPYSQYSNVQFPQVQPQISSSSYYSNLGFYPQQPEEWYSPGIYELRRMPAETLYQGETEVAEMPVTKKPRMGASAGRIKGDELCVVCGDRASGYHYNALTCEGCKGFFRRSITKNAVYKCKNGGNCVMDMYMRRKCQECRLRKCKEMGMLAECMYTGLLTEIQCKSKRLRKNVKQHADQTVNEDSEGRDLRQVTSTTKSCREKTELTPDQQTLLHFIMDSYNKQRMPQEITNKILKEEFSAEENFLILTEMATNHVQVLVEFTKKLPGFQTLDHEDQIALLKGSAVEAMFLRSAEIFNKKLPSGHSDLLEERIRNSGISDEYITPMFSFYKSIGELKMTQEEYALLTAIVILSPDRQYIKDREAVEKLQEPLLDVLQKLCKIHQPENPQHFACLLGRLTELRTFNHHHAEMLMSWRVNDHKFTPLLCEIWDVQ
# Outline: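 HepG2 cells incubated with test compound (0.1 and 1 μM) or 0.1% DMSO for 8 or 16 h, washed in cold PBS, RNA extracted; target mRNA by SYBR Green qRT-PCR, duplicate samples, ≥4 independent experiments; comparative ΔΔCt with GAPDH reference, vehicle set as 100%.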
# [6] = target: T2, Bifunctional epoxide hydrolase 2 (Homo sapiens) (UniProt P34913); experiment: Inhibition of sEH in human HepG2 cells assessed as NF-kappaB mRNA expression at 1 uM after 8 to 16 hrs by SYBR green based qRT-PCR analysis relative to DMSO control; type: cell-based
# T2 sequence (whole entry): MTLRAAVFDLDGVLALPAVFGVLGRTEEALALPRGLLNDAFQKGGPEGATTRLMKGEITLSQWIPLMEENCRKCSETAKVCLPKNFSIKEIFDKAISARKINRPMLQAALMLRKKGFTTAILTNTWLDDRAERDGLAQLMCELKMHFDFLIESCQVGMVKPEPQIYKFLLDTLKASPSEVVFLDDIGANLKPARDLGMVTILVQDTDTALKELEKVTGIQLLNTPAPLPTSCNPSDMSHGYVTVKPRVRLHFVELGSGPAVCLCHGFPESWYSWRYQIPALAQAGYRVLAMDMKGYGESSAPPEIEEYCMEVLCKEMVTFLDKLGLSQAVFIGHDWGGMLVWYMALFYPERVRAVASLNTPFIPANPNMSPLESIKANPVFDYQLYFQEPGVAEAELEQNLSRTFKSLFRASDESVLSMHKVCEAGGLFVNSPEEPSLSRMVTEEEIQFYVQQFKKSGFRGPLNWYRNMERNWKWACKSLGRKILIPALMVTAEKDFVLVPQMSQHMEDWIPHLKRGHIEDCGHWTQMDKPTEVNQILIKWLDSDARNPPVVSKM
# Outline: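 HepG2 cells treated with compound or 0.1% DMSO vehicle; NF-κB mRNA quantified by SYBR Green qRT-PCR, comparative ΔΔCt with GAPDH reference; expressed as % of vehicle (100%).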
# [7] = tested on: Mus musculus; experiment: In vivo activation of FXR in C57BL/6JRj mouse liver assessed as CYP7A1 mRNA expression at 10 mg/kg, po measured up to 480 mins post dose by qRT-PCR analysis relative to control; type: ADME, organism-based; settings: 8 h
# Outline: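 Male C57BL/6JRj mice (23−26 g), single oral 10 mg/kg in water with 1% HPMC/Tween 80 (99:1); vehicle group n = 3, treated n = 6. Livers taken 8 h postdose, snap-frozen; cells pressed through 40 μm strainer, total RNA extracted, qRT-PCR with ΔΔCt, % of vehicle.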
# [8] = target: T3, Peroxisome proliferator-activated receptor gamma (Homo sapiens) (UniProt P37231); experiment: Transactivation of PPARgamma in human HepG2 cells assessed as FAM3A mRNA expression at 10 uM after 8 to 16 hrs by SYBR green based qRT-PCR analysis relative to DMSO control; type: cell-based
# T3 sequence (whole entry): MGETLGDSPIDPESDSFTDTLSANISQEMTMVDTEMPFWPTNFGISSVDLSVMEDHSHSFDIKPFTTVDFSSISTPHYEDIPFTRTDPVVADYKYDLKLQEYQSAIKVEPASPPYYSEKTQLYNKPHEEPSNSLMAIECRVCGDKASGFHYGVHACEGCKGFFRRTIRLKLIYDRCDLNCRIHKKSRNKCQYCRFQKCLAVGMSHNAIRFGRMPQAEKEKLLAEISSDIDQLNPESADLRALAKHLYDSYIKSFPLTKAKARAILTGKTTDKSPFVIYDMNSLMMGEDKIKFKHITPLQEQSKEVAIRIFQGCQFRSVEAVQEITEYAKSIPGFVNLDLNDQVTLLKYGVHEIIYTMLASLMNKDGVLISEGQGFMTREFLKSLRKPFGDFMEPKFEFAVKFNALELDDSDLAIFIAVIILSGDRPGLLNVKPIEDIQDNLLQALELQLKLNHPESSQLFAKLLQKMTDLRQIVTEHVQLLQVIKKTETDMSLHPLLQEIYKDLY
# Outline: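 HepG2 cells treated 8 or 16 h with compound or 0.1% DMSO, washed in cold PBS, RNA extracted; SYBR Green qRT-PCR in duplicate, ≥4 independent experiments (n = 3 for CD36/FAM3A). ΔΔCt method with GAPDH reference; expression as % of vehicle (100%). Pioglitazone 1 μM used as positive control for the PPARγ genes.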
# Retinoic acid receptor RXR-gamma (Homo sapiens), sequence (P48443 whole entry, the tested form may be a part): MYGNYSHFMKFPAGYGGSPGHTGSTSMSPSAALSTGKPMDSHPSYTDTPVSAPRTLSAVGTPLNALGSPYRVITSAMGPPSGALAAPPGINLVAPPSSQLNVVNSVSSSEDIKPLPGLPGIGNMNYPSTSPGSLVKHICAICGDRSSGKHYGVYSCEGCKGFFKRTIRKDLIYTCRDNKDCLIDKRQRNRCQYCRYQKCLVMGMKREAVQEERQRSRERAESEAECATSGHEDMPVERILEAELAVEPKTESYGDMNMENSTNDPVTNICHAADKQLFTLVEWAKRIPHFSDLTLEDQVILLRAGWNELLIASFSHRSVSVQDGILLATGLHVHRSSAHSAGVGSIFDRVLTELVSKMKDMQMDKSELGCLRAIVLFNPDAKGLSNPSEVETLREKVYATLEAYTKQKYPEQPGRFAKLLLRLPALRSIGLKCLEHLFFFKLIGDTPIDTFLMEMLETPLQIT
# Retinoic acid receptor alpha (Homo sapiens), sequence (P10276 whole entry, the tested form may be a part): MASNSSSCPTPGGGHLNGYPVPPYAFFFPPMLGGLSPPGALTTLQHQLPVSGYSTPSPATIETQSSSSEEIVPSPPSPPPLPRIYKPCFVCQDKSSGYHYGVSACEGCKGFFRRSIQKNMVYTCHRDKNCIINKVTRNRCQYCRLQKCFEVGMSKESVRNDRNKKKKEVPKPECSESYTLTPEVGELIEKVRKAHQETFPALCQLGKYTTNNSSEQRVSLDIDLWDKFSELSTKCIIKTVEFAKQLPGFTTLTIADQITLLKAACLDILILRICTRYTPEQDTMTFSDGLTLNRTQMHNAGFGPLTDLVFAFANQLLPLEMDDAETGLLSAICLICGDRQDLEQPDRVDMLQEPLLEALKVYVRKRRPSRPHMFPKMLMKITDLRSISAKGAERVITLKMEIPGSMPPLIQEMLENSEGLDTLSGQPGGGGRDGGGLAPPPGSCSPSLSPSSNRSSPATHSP
# Peroxisome proliferator-activated receptor alpha (Homo sapiens), sequence (Q07869 whole entry, the tested form may be a part): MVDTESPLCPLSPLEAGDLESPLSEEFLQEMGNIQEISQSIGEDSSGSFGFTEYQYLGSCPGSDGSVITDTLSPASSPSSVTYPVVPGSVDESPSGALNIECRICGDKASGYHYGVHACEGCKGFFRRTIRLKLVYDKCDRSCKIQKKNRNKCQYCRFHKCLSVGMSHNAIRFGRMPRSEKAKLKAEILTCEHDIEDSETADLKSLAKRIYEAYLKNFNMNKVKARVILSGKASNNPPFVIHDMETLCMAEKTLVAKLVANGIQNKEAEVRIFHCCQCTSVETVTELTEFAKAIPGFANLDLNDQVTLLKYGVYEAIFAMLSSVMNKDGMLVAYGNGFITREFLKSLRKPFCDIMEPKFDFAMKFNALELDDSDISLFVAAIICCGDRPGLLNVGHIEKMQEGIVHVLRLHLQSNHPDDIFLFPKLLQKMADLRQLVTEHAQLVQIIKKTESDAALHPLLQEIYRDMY
# Retinoic acid receptor RXR-alpha (Homo sapiens), sequence (P19793 whole entry, the tested form may be a part): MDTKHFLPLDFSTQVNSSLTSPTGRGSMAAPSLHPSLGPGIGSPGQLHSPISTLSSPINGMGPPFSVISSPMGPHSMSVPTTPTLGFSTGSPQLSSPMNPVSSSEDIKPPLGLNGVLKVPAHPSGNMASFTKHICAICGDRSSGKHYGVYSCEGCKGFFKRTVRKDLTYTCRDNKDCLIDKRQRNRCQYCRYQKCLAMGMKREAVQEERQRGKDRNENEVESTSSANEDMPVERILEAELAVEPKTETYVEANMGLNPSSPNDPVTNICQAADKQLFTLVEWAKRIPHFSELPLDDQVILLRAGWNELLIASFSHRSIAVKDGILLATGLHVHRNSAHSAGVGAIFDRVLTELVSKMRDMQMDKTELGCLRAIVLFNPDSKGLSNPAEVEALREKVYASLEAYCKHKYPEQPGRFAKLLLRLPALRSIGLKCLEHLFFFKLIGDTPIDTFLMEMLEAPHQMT
compound,measurement,setting,value
CC(C)(C)c1ccc(C(=O)NCc2ccc(NS(C)(=O)=O)cc2Cl)cc1,Activity,[1],inactive
same,Activity,[2],inactive
same,Activity,[3],inactive
same,Activity,[4],inactive
same,Activity,[5],36%
same,inhibition,[6],17.6%
same,Activity,[7],70%
same,Activity,[8],142%
